HCV core dimer = blocks dimerization of HCV core protein. TR-FRET GST/Flag-core106 dimerization, 1536-well. inhibition, % at 5 µM. actives 0.33% (n = 300,000);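 active = inhibition above the mean of all tested compounds plus 3 SD, set per screening campaign, cut at about 45% in these data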
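Assay system – GST-tagged and Flag-tagged HCV core protein residues 1-106 · Quantity – core106 proteins, GST 13.5 nM and Flag 17 nM · Benchmarks – unlabelled core106 and no-GST-core106 wells · Read-out basis – percent inhibition of core106 dimerization signal · Detection – time-resolved FRET, ex 340 nm, em 617 and 671 nm · Schedule – 4 h at 22.5 °C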
PfM18AAP inh = blocks P. falciparum M18 aspartyl aminopeptidase; recombinant PfM18AAP, H-Glu-NHMec fluorogenic cleavage; inhibition, % at 7.35 µM; actives 1.2% (n = 290,000);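 active = inhibition above the campaign mean inhibition over all tested compounds plus 3 SD, cut at about 28% in these data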;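 also: 0% = plate median of test compound wells and 100% = 2 mM ZnCl2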
NS3 helicase inh = HCV NS3 helicase inhibition; NS3 helicase DNA unwinding, Cy5 molecular beacon fluorescence; inhibition, % at 10.9 µM; actives 0.56% (n = 290,000);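 active = inhibition above the mean of all tested compounds plus 3 SD, set per campaign, cut at about 35% in these data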;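 also: 0% = DMSO wells and 100% = thioflavine S control wells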
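Material: hepatitis C virus NS3 helicase domain fragment enzyme; measured by: Cy5 fluorescence, 0 and 60 min reads; control set: DMSO and thioflavine S; incubation: 60 min unwinding reaction at 25 °C after ATP addition; read-out basis: % inhibition from 60/0 min fluorescence ratio, DMSO 0%, thioflavine S 100%; repeats: singlicate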
ZTA counter = blocks Epstein-Barr virus ZTA, an EBNA-1 counter-screen | actives 0.15% (n = 320,000) | inhibition, % at 11 µM | ZTA-DNA binding, fluorescence polarization | AID 2234 | P03206; in the data active = inhibition above about 33%
Target sequence (P03206 whole entry, looked up): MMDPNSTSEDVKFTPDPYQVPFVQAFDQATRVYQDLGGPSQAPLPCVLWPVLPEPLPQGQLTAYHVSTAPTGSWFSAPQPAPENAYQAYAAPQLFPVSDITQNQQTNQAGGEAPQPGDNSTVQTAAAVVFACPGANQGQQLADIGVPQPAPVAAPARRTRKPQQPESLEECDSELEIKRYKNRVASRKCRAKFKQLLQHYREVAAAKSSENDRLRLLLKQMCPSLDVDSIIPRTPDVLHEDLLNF
ALR inh = inhibitors of human sulfhydryl oxidase ALR; P55789; purified ALR, DTT oxidation, H2O2 HRP-luminol luminescence; inhibition, % (concentration not given with the values); actives 3.8% (n = 290,000); AID 485317;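 active = mean replicate inhibition above about 79%, with every replicate also reaching it, limit read from the data; inconclusive = only one of the two criteria met; inactive = mean below limit and not every replicate reaching it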
Target sequence (P55789 whole entry, looked up): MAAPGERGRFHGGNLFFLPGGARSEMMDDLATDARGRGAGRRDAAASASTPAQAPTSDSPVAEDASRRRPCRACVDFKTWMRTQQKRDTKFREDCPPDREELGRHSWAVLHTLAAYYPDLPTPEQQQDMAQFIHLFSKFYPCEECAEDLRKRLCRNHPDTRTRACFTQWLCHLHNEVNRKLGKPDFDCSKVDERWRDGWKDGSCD
EBNA-1 inhibitor = blocks EBNA-1 binding to DNA; inhibition, % at 14.8 µM; actives 0.34% (n = 300,000); AID 1950; EBNA-1 DNA binding, fluorescence polarization; in the data active = inhibition above about 28%
* hit, by the source's call; u = inconclusive; x = no result shown. Compounds with a hit are over-represented: about 5.2% of the library has one in this group of screens.

SMILES	HCV core dimer	PfM18AAP inh	NS3 helicase inh	ZTA counter	ALR inh	EBNA-1 inhibitor
COCCCn1c(SCC(=O)N2CCc3ccccc32)nnc1-c1ccoc1C	54.8*	-1.8	0.4	4.0	11.5	3.6
Cc1ccccc1-n1c(-c2ccncc2)n[nH]c1=S	-6.0	x	x	19.5	52.3	-2.3
CC(=O)Nc1ccc(NC(=O)C(C)OC(=O)c2ccc3[nH]c(C)c(C)c3c2)cc1 (stereo not drawn)	0.3	x	x	0.4	5.2	-11.1
O=C(O)CC1S/C(=N/N=C/c2ccc(-c3ccc(Cl)c([N+](=O)[O-])c3)o2)NC1=O (stereo not drawn)	10.5	23.2	17.6	11.2	u	-2.7
CC(C)C(Nc1ccc(S(=O)(=O)N2CCOCC2)cc1[N+](=O)[O-])C(=O)O (stereo not drawn)	-5.5	-2.0	-3.7	1.0	-10.8	1.1
COc1ccc(S(=O)(=O)N2CCN(CC(=O)NCCc3cccs3)CC2)cc1	x	x	x	16.3	8.2	x
Nc1nnc(SCC(=O)NC2CCCC2)s1	0.7	-4.1	5.8	4.2	-9.6	-3.4
Nc1ccc(NS(=O)(=O)c2ccccc2)cc1	-13.6	-102.2	3.6	-12.2	99.8*	1.5
CCOC(=S)SCC(=O)Nc1nc(-c2ccccc2)cs1	-1.3	1.1	9.4	-11.3	99.1*	6.0
CCOC(=O)N1CCN(C(=O)CSCC(=O)Nc2nc(-c3ccc(-c4ccccc4)cc3)cs2)CC1	7.8	-4.9	-5.1	18.1	3.7	-6.2
COc1ccccc1NC(=O)CSc1nc2nccnc2c(=O)n1Cc1cccs1	-0.6	0.2	-1.9	-2.4	95.8*	3.3
CCOC(=S)SCC(=O)Nc1nc(C)c(C)s1	-5.5	-1.4	-8.2	2.7	98.4*	1.4
Cc1ccc2nc(N3C(=O)CNC3=S)sc2c1	-1.3	11.4	2.9	-0.4	93.2*	1.2
CC[n+]1c(/C=C2/C=C(C)CC(C)C2)sc2ccccc21 (stereo not drawn)	22.6	20.9	-1.6	-14.5	-11.7	3.8
CC(=O)Nc1cc(C)c(S(C)(=O)=O)c(C)c1	4.0	-12.7	9.9	-3.8	-5.7	-3.8
CCC(C)c1c(O)nc(SCC(=O)c2ccccc2)[nH]c1=O (stereo not drawn)	-3.3	2.7	1.1	-1.9	99.2*	-8.8
NNC(=O)CP(=O)(c1ccccc1)c1ccccc1	10.3	x	x	-4.7	5.7	-3.0
CCOC(=S)SCC(=O)Nc1nc(-c2ccc(Br)cc2)cs1	5.3	3.3	4.3	-3.1	98.6*	6.5
O=C(CSCC(=O)Nc1nc(-c2ccc3c(c2)OCO3)cs1)Nc1nccs1	-1.4	8.5	-0.2	3.2	99.0*	-6.0
O=C(O)COc1cccc(/C=C2/SC(=S)N(Cc3ccccc3)C2=O)c1	55.5*	2.2	9.6	11.0	5.6	26.2
CCCCC(=O)NS(=O)(=O)c1ccc(N=NN(CC)CC)cc1	-1.9	-3.9	8.4	-0.1	-0.3	-3.9
S=C(N/N=C/c1ccco1)NC1CC2CCC1C2 (stereo not drawn)	9.8	9.9	18.9	-7.5	97.9*	-11.2
COC(=O)c1c(NC(=O)/C=C/c2ccco2)sc2c1CCC2	24.4	-3.1	7.0	12.4	91.7*	1.8
COCCn1c(SCC(=O)c2cc(C)n(C)c2C)nc2ccccc2c1=O	0.1	9.2	3.8	-1.2	98.8*	0.2
Cc1c(NC(=O)CN2CCN(c3ccc([N+](=O)[O-])cc3)CC2)c(=O)n(-c2ccccc2)n1C	0.7	-1.4	2.5	-3.5	6.5	9.9
SMILES	HCV core dimer	PfM18AAP inh	NS3 helicase inh	ZTA counter	ALR inh	EBNA-1 inhibitor
Nc1ccccc1SCc1cn2cccnc2n1	1.8	-10.1	-2.7	-19.9	97.7*	7.6
CC1CCC(NC(=O)c2cc(S(=O)(=O)N3CCCCC3)ccc2N2CCOCC2)CC1 (stereo not drawn)	x	x	x	-5.0	-5.6	x
CC(=O)Nc1ccc(N2C(=O)CSC2c2ccccc2[N+](=O)[O-])cc1 (stereo not drawn)	6.0	1.2	-0.3	9.7	97.6*	-0.2
N#C/C(N)=C(/C#N)N=Cc1cccc(Cl)c1	-6.7	-7.6	-7.6	-0.9	6.8	-9.3
CCCC(c1nnnn1CCOC)N(Cc1cc2cc(C)c(C)cc2[nH]c1=O)CC1CCCO1 (stereo not drawn)	4.4	0.4	-5.3	-0.5	99.3*	2.0
Cc1ccc(NN=C2c3ccccc3-c3ccccc32)cc1	5.6	24.4	4.2	3.0	89.0*	-1.7
COc1ccc(C(=O)N/N=C/c2c(CO)cnc(C)c2O)cc1	-1.7	4.8	2.0	-2.2	2.5	3.4
COc1ccc(CNC(=O)CSCc2ccccc2Cl)cc1	0.7	1.6	-0.5	-8.3	98.1*	-3.4
CC1CCCCC1n1c(-c2cccnc2)n[nH]c1=S (stereo not drawn)	-2.6	16.6	-2.1	-16.2	87.2*	-19.6
COc1ccc(OCc2cc(C(=O)NC(C)Cn3cncn3)no2)c(Cl)c1 (stereo not drawn)	5.3	1.3	35.8	-7.0	7.1	3.0
C/C(=N\NC(=O)c1c(Cl)c(C)nn1C)c1cccc(NC(=O)C2CCCC2)c1	-0.2	3.2	-4.7	7.2	-17.1	-0.2
CN(C)c1ccc(N=c2sc3ccccc3n2C)cc1	-27.4	11.1	19.4	-9.6	98.8*	-11.0
CCOC(=O)c1cc2c(=O)n3ccccc3nc2n(Cc2ccco2)c1=NC(=O)c1ccccc1OCC	10.9	-36.4	13.6	9.9	89.6*	6.9
CN(C)c1ccc(/C=C(/NC(=O)c2ccccc2)C(=O)NCCN2CCOCC2)cc1	-10.8	10.1	-9.3	-8.3	99.3*	-12.9
CCc1ccc2c(CN3CCc4ccccc43)cc(=O)oc2c1	13.6	6.8	-5.1	12.7	-1.5	-7.4
COc1ccc(CCNC(=O)Cc2ccsc2)cc1	11.8	-3.9	0.3	14.2	-2.6	10.6
Cc1c(Cl)cccc1NC(=S)NCc1cccn1C	7.5	-4.3	2.5	13.3	-2.7	6.2
COc1ccc2cc(C(=O)/C=C/c3cc(OC)c(O)c(OC)c3)ccc2c1	20.5	28.7*	-19.5	6.8	6.4	5.8
Cc1nnc(SCC(=O)N/N=C/c2cc(Cl)c(O)c(Cl)c2)s1	-7.3	0.1	0.9	-5.5	82.1*	0.4
CCN(CC)c1ccc(NC(=O)C2=CC=CN3CCS(=O)(=O)N=C23)cc1	x	x	x	-0.6	99.2*	x
Cc1c(Cl)cccc1-n1c(-c2cccnc2)n[nH]c1=S	-4.4	30.6*	-0.6	-8.9	79.6*	-6.9
Oc1[nH]c2ccccc2c1N=Nc1nc2ccccc2s1	-18.9	-0.9	-1.1	-6.4	88.1*	4.2
COc1ccccc1N1CCN(C/C=C/c2ccc(N(C)C)cc2)CC1	-5.7	9.6	-14.1	-1.7	98.6*	4.6
CC(=O)Nc1ccc(C(=O)NCC2(N3CCCCC3)CCCCC2)cc1	-4.6	14.2	-18.0	2.7	0.3	-7.7

Bioassay records: PubChem BioAssay, several laboratories
